Laboratory results: ChEMBL document CHEMBL2010694, “Indolyl and dihydroindolyl N-glycinamides as potent and in vivo active NPY5 antagonists” (Bioorg Med Chem Lett, 2012)

Columns and labels:
[1] = target: T1, Neuropeptide Y receptor type 5 (Homo sapiens, UniProt Q15761); experiment: Displacement of [125I]peptide YY from human NPY5 receptor
T1 sequence (Q15761 whole entry): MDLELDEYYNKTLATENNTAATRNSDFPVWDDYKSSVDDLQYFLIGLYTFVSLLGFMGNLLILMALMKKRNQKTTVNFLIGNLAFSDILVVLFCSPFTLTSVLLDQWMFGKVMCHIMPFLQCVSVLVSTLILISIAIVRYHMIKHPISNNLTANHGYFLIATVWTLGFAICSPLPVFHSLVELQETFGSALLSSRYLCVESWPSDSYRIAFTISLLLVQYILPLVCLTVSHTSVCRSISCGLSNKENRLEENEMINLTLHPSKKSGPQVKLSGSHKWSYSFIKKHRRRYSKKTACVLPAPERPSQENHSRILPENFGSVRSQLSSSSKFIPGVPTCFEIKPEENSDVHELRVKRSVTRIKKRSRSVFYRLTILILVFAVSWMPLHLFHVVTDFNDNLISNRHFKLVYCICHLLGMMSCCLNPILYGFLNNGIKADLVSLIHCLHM

[2] = test system: Liver microsomes; experiment: Intrinsic clearance in rat liver microsomes at 1 uM by LC/MS analysis; assay type: ADME, Microsome
Method in brief: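 Compound incubated with human or rat liver microsomes; reaction quenched with acetonitrile, centrifuged, and remaining drug in supernatant measured by LC/MS to estimate T1/2, from which intrinsic clearance was derived.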

[3] = test system: Brain; experiment: Drug uptake in Sprague-Dawley rat brain at 10 mg/kg, po by LC-MS/MS analysis; assay type: ADME, organism-based; parameters: dose 10 mg/kg, route oral; conditions: in vivo, read-out: Drug uptake
Method in brief: (§1)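 Male Sprague-Dawley rats (300–350 g), femoral artery cannulated; single 10 mg/kg oral dose in an appropriate vehicle, N = 3. Blood taken predose, 1, 2 and 4 h; brains then collected and stored at -80 °C. Equal portions of plasma or homogenized brain from the three rats pooled per time point, protein precipitated, quantified by LC/MS/MS.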

[4] = test system: Plasma; experiment: Plasma concentration in Sprague-Dawley rat at 10 mg/kg, po by LC-MS/MS analysis; assay type: ADME, organism-based; parameters: dose 10 mg/kg, route oral; conditions: in vivo; method in brief: as §1
[5] = test system: MDR; experiment: Apparent permeability from basolateral to apical side in MDCK cells expressing MDR; assay type: ADME, cell-based, Canis lupus familiaris; conditions: dog, MDCK-MDR1
Method in brief: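 Bidirectional permeability (A–B and B–A) across a Pgp-overexpressing mdr-MDCK cell monolayer; efflux ratio derived from the two Papp values, given in 10^-6 cm/s.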

[6] = Drug uptake in Sprague-Dawley rat brain at 10 mg/kg, po after 1 hr by LC-MS/MS analysis; assay type: ADME, organism-based; parameters: dose 10 mg/kg, route oral; conditions: read-out: Drug uptake; method in brief: as §1
[7] = Lipophilicity, log D of the compound at pH 7.4; assay type: physicochemical; conditions: buffer
[8] = Protein binding in human; assay type: ADME, organism-based; conditions: plasma, read-out: PB (converted)
[9] = target: T2, Cytochrome P450 2C8 (Homo sapiens, UniProt P10632); experiment: Inhibition of CYP2C8; assay type: ADME
T2 sequence (P10632 whole entry): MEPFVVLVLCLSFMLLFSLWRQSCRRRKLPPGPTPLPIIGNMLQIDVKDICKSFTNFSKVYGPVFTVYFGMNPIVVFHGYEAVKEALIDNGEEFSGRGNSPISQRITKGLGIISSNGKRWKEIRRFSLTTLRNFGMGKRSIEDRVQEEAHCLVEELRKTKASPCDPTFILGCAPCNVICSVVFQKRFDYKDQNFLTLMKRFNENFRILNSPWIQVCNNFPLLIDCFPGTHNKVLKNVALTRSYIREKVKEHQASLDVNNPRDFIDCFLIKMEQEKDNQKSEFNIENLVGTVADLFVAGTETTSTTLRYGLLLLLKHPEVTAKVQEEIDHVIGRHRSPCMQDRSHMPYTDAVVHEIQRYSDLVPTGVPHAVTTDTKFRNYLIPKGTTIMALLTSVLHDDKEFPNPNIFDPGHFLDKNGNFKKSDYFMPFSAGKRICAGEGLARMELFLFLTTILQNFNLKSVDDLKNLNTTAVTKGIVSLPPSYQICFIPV

[10] = target: Cytochrome P450 2C19 (Homo sapiens, UniProt P33261); experiment: Inhibition of CYP2C19; assay type: ADME
[11] = target: Cytochrome P450 2D6 (Homo sapiens, UniProt P10635); experiment: Inhibition of CYP2D6; assay type: ADME
[12] = Clearance in Sprague-Dawley rat plasma at 2 mg/kg, po and 1 mg/kg, iv after 24 hrs wash out period by HPLC analysis; assay type: ADME, organism-based
Method in brief: (§2)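 Male Sprague-Dawley rats (200–250 g), jugular and carotid artery cannulated; compound dissolved in 20% beta cyclodextrin, pH adjusted with methane sulfonic acid. Serial blood sampled at 12 time points over 24 h post dose by automated sampler; plasma from centrifugation analysed by HPLC; PK parameters by non-compartmental analysis of plasma concentration–time profile.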

[13] = Cmax in Sprague-Dawley rat plasma at 2 mg/kg, po and 1 mg/kg, iv after 24 hrs wash out period by HPLC analysis; assay type: ADME, organism-based; method in brief: as §2
[14] = Volume of distribution at steady state in Sprague-Dawley rat plasma at 2 mg/kg, po and 1 mg/kg, iv after 24 hrs wash out period by HPLC analysis; assay type: ADME, organism-based; conditions: read-out: Vdss; method in brief: as §2
[15] = test system: Rattus norvegicus; experiment: Antiobesity activity in po dosed cPP-induced feeding Sprague-Dawley rat model assessed as reduction in food intake measured 1 hr post cpp challenge; assay type: functional
Method in brief: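 Rats pretreated orally at 0.1, 1 or 10 mg/kg (vehicle 20% cyclodextrin) 1 h before intracerebroventricular infusion of Y5-selective peptide agonist cPP, 0.6 nmol in normal saline; food intake recorded, n = 7–14 per group.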

[16] = Drug uptake in cPP-induced feeding Sprague-Dawley rat model brain at 0.1 mg/kg, po after 1 hr; assay type: ADME, organism-based; parameters: dose 0.1 mg/kg, route oral; conditions: read-out: Drug uptake
Method in brief: (§3)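 Satellite animals from the cPP feeding study dosed orally at 0.1, 1 or 10 mg/kg; plasma (ng/mL) and brain (ng/g) levels measured 1 h after dosing.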

[17] = Drug uptake in cPP-induced feeding Sprague-Dawley rat model brain at 10 mg/kg, po after 1 hr; assay type: ADME, organism-based; parameters: dose 10 mg/kg, route oral; conditions: read-out: Drug uptake; method in brief: as §3
[18] = Plasma concentration in cPP-induced feeding Sprague-Dawley rat model at 0.1 mg/kg, po after 1 hr; assay type: ADME, organism-based; parameters: dose 0.1 mg/kg, route oral; method in brief: as §3
[19] = Plasma concentration in cPP-induced feeding Sprague-Dawley rat model at 10 mg/kg, po after 1 hr; assay type: ADME, organism-based; parameters: dose 10 mg/kg, route oral; method in brief: as §3

Sequence of Cytochrome P450 2D6 (P10635 whole entry): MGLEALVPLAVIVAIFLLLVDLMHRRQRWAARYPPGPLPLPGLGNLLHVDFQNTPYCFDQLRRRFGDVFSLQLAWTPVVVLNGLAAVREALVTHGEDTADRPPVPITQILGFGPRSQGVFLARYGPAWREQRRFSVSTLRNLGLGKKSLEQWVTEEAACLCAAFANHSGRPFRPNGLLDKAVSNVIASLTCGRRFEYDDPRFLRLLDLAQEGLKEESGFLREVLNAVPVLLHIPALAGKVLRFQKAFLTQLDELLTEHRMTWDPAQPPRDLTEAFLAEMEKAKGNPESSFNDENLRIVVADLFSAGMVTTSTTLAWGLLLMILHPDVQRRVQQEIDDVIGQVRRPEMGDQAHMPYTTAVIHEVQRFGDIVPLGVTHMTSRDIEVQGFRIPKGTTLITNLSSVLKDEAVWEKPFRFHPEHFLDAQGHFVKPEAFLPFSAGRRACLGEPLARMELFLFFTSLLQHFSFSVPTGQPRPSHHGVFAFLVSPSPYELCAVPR
Sequence of Cytochrome P450 2C19 (P33261 whole entry): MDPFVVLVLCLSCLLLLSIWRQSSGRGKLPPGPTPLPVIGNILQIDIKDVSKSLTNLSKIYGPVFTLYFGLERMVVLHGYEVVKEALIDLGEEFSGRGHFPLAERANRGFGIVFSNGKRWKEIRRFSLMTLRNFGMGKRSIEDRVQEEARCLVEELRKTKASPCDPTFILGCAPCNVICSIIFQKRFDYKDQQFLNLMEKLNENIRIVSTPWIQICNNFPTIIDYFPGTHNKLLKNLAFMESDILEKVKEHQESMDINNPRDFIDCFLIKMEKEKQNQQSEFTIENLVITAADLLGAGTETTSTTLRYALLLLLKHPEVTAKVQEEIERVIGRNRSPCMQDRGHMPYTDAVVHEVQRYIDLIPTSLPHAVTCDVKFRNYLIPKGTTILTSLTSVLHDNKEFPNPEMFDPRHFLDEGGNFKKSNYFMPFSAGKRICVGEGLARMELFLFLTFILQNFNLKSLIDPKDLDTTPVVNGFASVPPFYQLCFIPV

Ki [1]: 0.0005 µM | CLH [2]: 49 mL/min | concentration [3]: 304 nM | concentration [4]: 5610 nM | Papp B→A [5]: 60.1 ×10⁻⁶ cm/s | concentration at 1 h [6]: 295 nM | logD [7]: 3 | fraction unbound [8]: 0.009 | IC50 [9]: 8.2 µM | IC50 [10]: > 40 µM | IC50 [11]: > 40 µM | clearance [12]: 25 mL/min/kg | Cmax [13]: 700 ng/mL | Vd [14]: 1.9 L/kg | concentration at 1 h [16]: 11 ng/g | concentration at 1 h [17]: 151 ng/g | concentration at 1 h [18]: 76 ng/mL | concentration at 1 h [19]: 1700 ng/mL
Structure (SMILES): CC(C)S(=O)(=O)NC[C@H]1CC[C@H](NC(=O)CN2CCc3cc(Cl)ccc32)CC1
Activity [15]: Dose-dependent effect | minimal effective dose ([15]; read-out: MED): < 0.1 mg/kg
